Activity calls are given as the source filed them.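 Rule for the calls, unless noted: active = GFP response above 150% of the DMSO level; inconclusive = fewer than 70 events counted for a yeast strain; inactive = the rest.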

Assay [1] is described as follows: RPL19A-GFP modulators, yeast TOR pathway, confirmation, cell-based, S. cerevisiae, flow cytometry, cherry picks, mother/daughter gates (AID 2270;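 active = GFP response below 50% of the DMSO control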). Particulars: S. cerevisiae RPL19A-GFP strain, 3 h, at 10 µM, stronger effect = lower value, 100 = same GFP as DMSO wells. On the technique in general: In flow cytometry, cells or beads pass a laser one at a time.
Assay [2] in a line: LAP4-GFP expression modulators in yeast, confirmation, cell-based, cherry picks, flow cytometry, mother/daughter gates (AID 2271;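 active = GFP response above 150% of the DMSO control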;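 note: ratio of sample to DMSO plate mean so 100% equals DMSO level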). The conditions noted are these: S. cerevisiae LAP4-GFP strain, 3 h, at 10 µM, stronger effect = higher value, 100 means same as DMSO control. Put shortly: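 System: Alexa 633-stained baker's yeast GFP-fusion strain / Medium: synthetic complete (SC) yeast growth medium / Doses: compound at 10 µM, single point / Times: 3 h treatment at 30 °C with rotation / Detection: HT flow cytometry, GFP fluorescence channel / Benchmarks: DMSO-only negative wells, rapamycin 400 ng/mL positive wells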

A short description of assay [3]: modulators of MEP2-GFP levels in yeast, confirmation, S. cerevisiae, flow cytometry GFP, cherry picks (AID 2272;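 active = GFP response above 150% of the DMSO control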;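 note: ratio of well signal to plate DMSO mean so 100% equals DMSO level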). Particulars: S. cerevisiae MEP2-GFP strain, 3 h, at 10 µM, stronger effect = higher value.
Assay [4] can be described thus: AGP1-GFP expression modulators, hit retest, confirmation, cell-based, flow cytometry, S. cerevisiae, cherry picks (AID 2273).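 Note: median GFP channel fluorescence over the whole cell population gate.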 The conditions noted are these: S. cerevisiae AGP1-GFP strain, 3 h, at 10 µM.
A short description of assay [5]: modulators of CIT2-GFP expression in yeast, confirmation, S. cerevisiae, GFP fusion, cherry picks, mother/daughter gates (AID 2274). The conditions noted are these: S. cerevisiae CIT2-GFP strain, flow cytometry, 3 h, at 10 µM, stronger effect = higher value.
[6] abbreviates: measured here: daughter cell gate.
The mark [7] stands for this setting: measured here: mother cell gate.
The mark [8] stands for this setting: measured here: daughter cell gate response.
The mark [9] stands for this setting: measured here: mother cell gate response.

For `FC(F)(F)c1cc(-c2cccs2)nc2cc(-c3cccs3)nn12`, the GFP response vs DMSO in assay [1] is 103% (inactive); in assay [1] (setting [6]), 102%; in assay [1] (setting [7]) it was 102%; in assay [3], 103% (inactive). Further, the GFP response relative to DMSO in assay [2] was 97% (inactive); in assay [2] (setting [8]), 97.5%; in assay [2] (setting [9]) it was 97.3%. Also, the GFP response, % of DMSO in assay [4] was 95.1% (inactive); in assay [5], 93% (inactive); in assay [5] (setting [6]), 92%; in assay [5] (setting [7]), 94.4%.

Take `O=C1c2cccc3cccc(c23)C(=O)N1c1ccncc1`: the GFP response vs DMSO in assay [1] is 96.4% (inactive); in assay [1] (setting [6]), 97%; in assay [1] (setting [7]) it was 98.8%; in assay [3], 97.5% (inactive). Besides, the GFP response relative to DMSO is 84.9% (inactive) in assay [2], 85% in assay [2] (setting [8]) and 84.7% in assay [2] (setting [9]). The GFP response, % of DMSO in assay [4] was 103% (inactive); in assay [5], 105% (inactive); in assay [5] (setting [6]), 106%; in assay [5] (setting [7]), 106%.

Take `O=C(Cc1ccc(-c2ccccc2)cc1)OCC(=O)N1CCCC1=O`: the GFP response vs DMSO was 96.5% (inactive) in assay [1], 93.9% in assay [1] (setting [6]), 97.2% in assay [1] (setting [7]) and 97.8% (inactive) in assay [3]. The GFP response relative to DMSO in assay [2] was 112% (inactive); in assay [2] (setting [8]), 111%; in assay [2] (setting [9]), 114%. For the same compound, the GFP response, % of DMSO is 96.3% (inactive) in assay [4], 91.3% (inactive) in assay [5], 89.9% in assay [5] (setting [6]) and 91.2% in assay [5] (setting [7]).

Turning to `O=C(NNC(=S)NC(=O)c1ccco1)c1ccc(F)cc1`, the GFP response vs DMSO in assay [1] is 106% (inactive); in assay [1] (setting [6]), 106%; in assay [1] (setting [7]), 105%; in assay [3], 115% (inactive). The GFP response relative to DMSO in assay [2] was 115% (inactive); in assay [2] (setting [8]) it was 115%; in assay [2] (setting [9]), 114%. Also, the GFP response, % of DMSO in assay [4] was 104% (inactive); in assay [5], 107% (inactive); in assay [5] (setting [6]), 116%; in assay [5] (setting [7]), 102%.

On to `COc1cccc(NC(=O)c2ccc3c(c2)CCCC3)c1`, for which the GFP response vs DMSO in assay [1] is 101% (inactive); in assay [1] (setting [6]), 98.4%; in assay [1] (setting [7]), 102%; in assay [3], 97.8% (inactive). Also, the GFP response relative to DMSO in assay [2] is 96.2% (inactive); in assay [2] (setting [8]), 97.2%; in assay [2] (setting [9]), 99.3%. The GFP response, % of DMSO in assay [4] was 90.6% (inactive); in assay [5], 103% (inactive); in assay [5] (setting [6]) it was 101%; in assay [5] (setting [7]), 102%.

Regarding `O=C(c1cccc(COCC(F)(F)C(F)F)c1)N1CCN(c2ccccc2)CC1`, the GFP response vs DMSO was 101% (inactive) in assay [1], 101% in assay [1] (setting [6]), 102% in assay [1] (setting [7]) and 104% (inactive) in assay [3]. For the same compound, the GFP response relative to DMSO in assay [2] is 100% (inactive); in assay [2] (setting [8]), 97.9%; in assay [2] (setting [9]), 97.5%. In addition, the GFP response, % of DMSO was 102% (inactive) in assay [4], 97.8% (inactive) in assay [5], 96.4% in assay [5] (setting [6]) and 98% in assay [5] (setting [7]).

`COc1ccc(NC(=O)Nc2ccon2)c(OC)c1`: the GFP response vs DMSO in assay [1] was 101% (inactive); in assay [1] (setting [6]) it was 102%; in assay [1] (setting [7]), 99.5%; in assay [3] it was 99% (inactive). Further, the GFP response relative to DMSO in assay [2] is 95.7% (inactive); in assay [2] (setting [8]) it was 94.2%; in assay [2] (setting [9]), 95.2%. The GFP response, % of DMSO in assay [4] was 106% (inactive); in assay [5] it was 103% (inactive); in assay [5] (setting [6]) it was 99.2%; in assay [5] (setting [7]), 101%.

With `COc1ccc(CNC(=O)c2nc(S(=O)(=O)Cc3ccccc3)ncc2Cl)cc1`, the GFP response vs DMSO was 102% (inactive) in assay [1], 104% in assay [1] (setting [6]), 101% in assay [1] (setting [7]) and 116% (inactive) in assay [3]. Moreover, the values for the GFP response relative to DMSO in assay [2], in assay [2] (setting [8]) and in assay [2] (setting [9]) were 107% (inactive), 107% and 108%, respectively. Also, the GFP response, % of DMSO in assay [4] was 103% (inactive); in assay [5] it was 106% (inactive); in assay [5] (setting [6]), 106%; in assay [5] (setting [7]), 105%.

These data come from PubChem BioAssay.
